Compound activity deposited in PubChem BioAssay by SRMLSC.
HUVEC inhibit: inhibitors of human endothelial cell proliferation; viability, % at 10 µM (by protocol); AID 648; HUVEC proliferation, CellTiter-Glo luminescence, 72 h; stronger effect = lower value; 86,000 tested, 1.1% active;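 active = viability at or below 30%; inactive = viability above 30%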;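 note: 100% = median luminescence of DMSO-only cell control wells on each plate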
Lung fibro prol: blocks proliferation of human lung fibroblasts. viability, % at 10 µM. AID 719. 85,000 tested, 1.1% active. LL 47 human lung fibroblast viability, ATP luminescence; stronger effect = lower value;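 active = viability at or below 50% in the single dose screen; inactive = viability above 50%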;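 note: compound exposure lasted 72 h before the ATP readout; 100% = median luminescence of untreated cell-only wells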
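Test system: LL 47 human lung fibroblasts / Quantity: 1,150 cells in each well / Medium: IMEM growth medium with 15% fetal bovine serum / Incubation: 72 h compound exposure at 37 °C after overnight plating / Detection: CellTiter-Glo luminescence measuring cellular ATP / Read-out: % viability versus median cells-only luminescence / Benchmarks: cell-only wells, no compound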
H69AR inhibit: growth inhibitors of human H69AR lung tumor cells | H69AR lung tumor viability, ATP luminescence, 72 h; stronger effect = lower value | viability, % at 10 µM | 85,000 tested, 6% active;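 active = viability at or below 40%; inactive = viability above 40%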;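 note: multidrug resistant small cell line overexpressing MRP-1 efflux transporter; 100% = mean luminescence of untreated control wells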
HCT116 PTEN-null: PTEN-deleted cell growth suppression; HCT116 PTEN-null viability, CellTiter-Glo, 60 h; stronger effect = lower value; viability, % at 10 µM; 140,000 tested, 1.2% active;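 active = viability at or below a set limit, 4 SD under the median of all tested compounds, cut at about 3.7% in these data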;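 note: PTEN knockout HCT116 line with beta catenin targeted HCT116 as companion control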
HCT116 bCat-KO: beta-catenin-lacking colon tumor cell growth suppression | HCT116 beta-catenin knockout viability, CellTiter-Glo, 60 h; stronger effect = lower value | viability, % at 10 µM | 140,000 tested, 1.5% active | AID 818;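 active = viability at or under a set limit, the compound median less 4 SD, cut at about 6% in these data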;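 note: 0% = Hyamine 1622 control at 20 µM and 100% = untreated cell control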
* marks the source's active call; other numbers are inactive results; x = not tested or not shown. The sample as a whole holds a higher share of hits than the screen did.

SMILES	HUVEC inhibit	Lung fibro prol	H69AR inhibit	HCT116 PTEN-null	HCT116 bCat-KO
CCOC1OC(=O)C(Cl)=C1Nc1ccc(C)cc1C (stereo not drawn)	x	x	x	90.6	83.1
COc1cc2c(cc1OC)C(c1cc(OC)c(OC)c(OC)c1)NCC2 (stereo not drawn)	108.5	99.5	83.7	89.9	96.5
COc1ccccc1N1CCN(Cc2cc(Br)c(O)c3ncccc23)CC1	31.6	3.2*	19.7*	2.1*	2.2*
COC(=O)C1(C(F)(F)F)N=C2Sc3ccccc3N2C(N2CCOCC2)=N1 (stereo not drawn)	99.0	103.0	94.5	17.1	4.7*
Cc1sc2nc3ccc(NCc4ccco4)nn3c(=O)c2c1C	x	x	x	17.7	27.0
CN1C2C=C3C(C#N)=C(N)C(C#N)(C#N)[C@H](c4c(F)cccc4F)[C@H]3C1CC2 (stereo partly drawn)	92.7	97.0	17.6*	61.6	52.3
O=C(CCc1[nH]c2ccccc2c1Sc1ccccc1)NCCO	x	x	x	80.0	86.8
CC1(C)CC2CC(C)(CN2C(=O)c2cc(-c3ccccc3O)on2)C1 (stereo not drawn)	90.8	84.6	15.8*	47.5	57.6
COc1ccccc1-c1nc2ccccc2c(=O)n1NC(=O)c1cccs1	x	x	x	97.2	96.8
NC(=O)C1CCN(S(=O)(=O)c2cccc(C(=O)O)c2)CC1	x	x	x	109.0	108.3
COc1cccc(C(=O)/C=C/c2ccc(OCC#N)c(OC)c2)c1	x	x	x	2.5*	3.6*
CC(NC(=O)Cn1ncc(Cl)c(Cl)c1=O)C12CC3CC(CC(C3)C1)C2 (stereo not drawn)	x	x	x	1.4*	1.2*
C/C=C(\CS(=O)(=O)c1ccccc1)S(=O)(=O)c1ccccc1	89.1	63.6	25.3*	36.1	51.5
Cc1occc1C(=O)NNC1=CC(=O)CC(C)(C)C1	x	x	x	104.1	93.7
CCOc1cc2[nH]c(=O)n(CCC(=O)N3CCN(c4ccccc4OC)CC3)c(=O)c2cc1OCC	95.6	102.4	84.5	85.3	94.3
Cc1ccc(C(=O)/C=C/c2cn(CN3CCN(C)CC3)c3ccccc23)cc1	63.7	89.3	5.8*	72.2	69.8
Cc1nc2c3cc(Cl)ccc3n(CCN3CCCCC3)c2s1	46.5	49.0*	26.0*	25.3	21.0
Cc1ccccc1CS(=O)(=O)c1nnc([C@H](CC(C)C)NC(=O)OC(C)(C)C)o1	73.2	3.9*	76.1	88.4	94.3
COc1ccc2c(c1OC)C(=O)N1c3ccccc3SC21 (stereo not drawn)	95.1	85.1	100.2	98.6	102.9
CCCCOc1c(Cl)cc(CNC(C)(C)CO)cc1OCC	91.3	87.6	76.2	71.8	72.9
O=C(Nc1cccc2ccccc12)c1ccc([N+](=O)[O-])s1	x	x	x	3.1*	3.9*
COc1ccc(Cl)cc1S(=O)(=O)N1CCCC1	89.4	93.8	96.3	100.9	98.0
C=C(C)CNC(=S)NNC(=O)CCn1c2ccc(Cl)cc2c2cc(Cl)ccc21	x	x	x	3.5*	2.7*
O=C1CCCN1c1ccc(S(=O)(=O)Oc2ccc(Cl)cc2)cc1[N+](=O)[O-]	x	x	x	59.5	72.2
O=c1c2c3nc4ccccc4nc3n(-c3cccc(F)c3)c2ncn1Cc1ccc2c(c1)OCO2	72.6	65.8	18.1*	x	x
SMILES	HUVEC inhibit	Lung fibro prol	H69AR inhibit	HCT116 PTEN-null	HCT116 bCat-KO
COc1ccc(C2C(C#N)=C(N)Oc3c2sc2nc(C)cc(C)c32)cc1 (stereo not drawn)	x	x	x	0.6*	0.9*
CCCC(=O)OCCNc1cc(Sc2nc3ccccc3[nH]2)c2nonc2c1[N+](=O)[O-]	x	x	x	3.6*	3.6*
Cc1ccc(-c2cc(C(=O)N3CCOCC3)c3ccccc3n2)cc1	97.5	92.8	81.5	83.9	98.7
Cc1cc(Cl)ccc1OCCCC(=O)N1CCN(C)CC1	97.5	89.3	83.0	79.0	75.6
COc1cccc(/C=N/Nc2nc3ccccc3n3cnnc23)c1O	x	x	x	6.3	5.8*
CCOc1cc(CNCCc2ccc(S(N)(=O)=O)cc2)ccc1OCc1ccc(Cl)cc1	x	x	x	1.7*	1.4*
Cc1ccc(N2C(=O)[C@@H]3C(C(=O)C(c4ccccc4)c4ccccc4)=NN[C@@H]3C2=O)cc1	x	x	x	90.3	89.2
CC(C)[C@H](NC(=O)c1ccccc1)C(=O)OCC(=O)N1CCCc2ccccc21	x	x	x	82.1	82.3
Cc1oc(-c2cccc(Cl)c2)nc1CN1CCC(C(=O)NCc2cccnc2)CC1	96.7	102.6	90.7	89.1	82.6
Cc1oc(-c2ccccc2F)nc1CN1CCC(C(=O)NC2CCCCCCC2)CC1	68.5	96.2	72.7	28.6	18.5
COc1ccc(-c2nc3c(c(=O)n(C)c(=O)n3C)n2CC2CC(c3ccccc3)=NO2)cc1OC (stereo not drawn)	75.3	103.0	6.3*	x	x
COCCn1c(=NC(=O)c2ccc(S(=O)(=O)N3CCc4ccccc4C3)cc2)sc2cc(S(N)(=O)=O)ccc21	x	x	x	80.4	68.6
O=C(CCl)N(c1ccc(Cl)cc1)c1c[nH]c2ccccc12	3.9*	2.4*	1.1*	1.8*	1.7*
Cc1cccc(Cn2c(=O)n(-c3ccc(CC(=O)NCc4ccco4)cc3)c(=O)c3sccc32)c1	88.8	86.8	20.3*	24.0	30.5
Cc1ccc(C(=O)c2c(C)oc3c2C(=O)C(=O)c2ccccc2-3)cc1	56.8	2.1*	1.0*	1.1*	0.8*
Cc1nc2sccn2c(=O)c1Br	x	x	x	92.2	86.9
CC(C)(C)C(=O)Cn1c(=N)n(Cc2ccccc2Cl)c2ccccc21	116.3	95.1	73.0	87.9	87.1
Cc1sc2cc(-c3cccc([N+](=O)[O-])c3)c(-c3cccc([N+](=O)[O-])c3)c[n+]2c1C	x	x	x	102.3	96.1
CC1=C/C(=N\OS(=O)(=O)c2ccccc2)C(C(C)C)=CC1=O	x	x	x	1.5*	1.5*
CC1=C(C(=O)Nc2ccccc2)C(c2ccc(C)cc2)N=C(Nc2nc3ccccc3o2)N1 (stereo not drawn)	x	x	x	3.6*	6.7
Cc1ccc(OCC(O)Cn2c(=N)n(CCN3CCOCC3)c3ccccc32)cc1 (stereo not drawn)	85.7	90.9	74.2	61.6	58.8
Cc1cc(C)c(C)c(S(=O)(=O)N2CCN(Cc3nc4ccccc4[nH]3)CC2)c1C	87.8	97.6	41.6	73.6	68.0
C=CCn1c(O)c(N=Nc2nc3ccccc3c(=O)n2-c2ccccc2)c2ccccc21	x	x	x	58.8	61.0
CCCCC(=O)Nc1cc(C(=O)NCCc2ccccc2)ccc1Cl	x	x	x	78.6	74.8
COc1ccc(-c2ccc(C#N)c(SCC(=O)Nc3sc4c(c3C#N)CCC4)n2)cc1OC	8.7*	68.3	1.0*	62.2	49.0
N#CC1=C(N)Oc2cc3ccccc3cc2C1c1cccs1 (stereo not drawn)	59.5	86.5	21.0*	37.9	52.2
CCOC(=O)N1CC=C2C(C#N)=C(N)C(C#N)(C#N)[C@H](c3cccs3)C2C1 (stereo partly drawn)	83.0	92.1	37.1*	85.9	93.4
O=C(N/C=N/OCc1ccc(Cl)cc1Cl)NOCc1c(Cl)cccc1Cl	33.1	87.4	11.2*	47.9	38.4
O=C1C=C(O)CC(c2ccco2)C1 (stereo not drawn)	90.3	97.8	92.6	110.4	95.8
O=C(COC(=O)c1cccc(S(=O)(=O)N2CCc3ccccc32)c1)Nc1ccc(Cl)cn1	x	x	x	87.0	84.9
